Experimental data as given in ChEMBL document CHEMBL4138179, “Design, synthesis and cytotoxic activity of N-Modified oleanolic saponins bearing A glucosamine” (Eur J Med Chem, 2018).

Key:
Type in all cases: functional, cell-based
HL-60 = test: Cytotoxicity against human HL60 cells assessed as cell growth inhibition after 48 hrs by MTT assay; conditions: HL-60, 48 h
In short: (§1)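 Cells from ATCC; HL-60 grown in IMDM, PC-3 in RPMI 1640, HT29 in DMEM, each with 10% FBS and penicillin/streptomycin, 37 °C, 5% CO2. Cells incubated without or with compound at the indicated concentrations and times. Mitochondrial MTT reduction read at 570 nm on a plate reader. IC50 given as mean ± SD of at least three independent experiments.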

HT-29 = test: Cytotoxicity against human HT-29 cells assessed as cell growth inhibition after 48 hrs by MTT assay; conditions: HT-29, 48 h; in short: as §1
PC-3 = test: Cytotoxicity against human PC3 cells assessed as cell growth inhibition after 48 hrs by MTT assay; conditions: PC-3, 48 h; in short: as §1

Row | Compound | IC50 (HL-60) | IC50 (HT-29) | IC50 (PC-3)
1 | O=c1[nH]cc(F)c(=O)[nH]1 [FLUOROURACIL] | > 30 µM | 8.3 µM | > 30 µM
2 | CCCCCCOC(=O)N[C@H]1[C@H](O[C@H]2CC[C@]3(C)[C@H]4CC=C5[C@@H]6CC(C)(C)CC[C@]6(C(=O)O)CC[C@@]5(C)[C@]4(C)CC[C@H]3C2(C)C)O[C@H](CO)[C@@H](O)[C@@H]1O | 1.44 µM | 21.4 µM | 13.9 µM
3 | CCCCOC(=O)N[C@H]1[C@H](O[C@H]2CC[C@]3(C)[C@H]4CC=C5[C@@H]6CC(C)(C)CC[C@]6(C(=O)O)CC[C@@]5(C)[C@]4(C)CC[C@H]3C2(C)C)O[C@H](CO)[C@@H](O)[C@@H]1O | 2.23 µM | 18.1 µM | 15 µM
4 | CC[C@]1(O)C[C@H]2CN(CCc3c([nH]c4ccccc34)[C@@](C(=O)OC)(c3cc4c(cc3OC)N(C=O)[C@H]3[C@@](O)(C(=O)OC)[C@H](OC(C)=O)[C@]5(CC)C=CCN6CC[C@]43[C@@H]65)C2)C1 [VINCRISTINE] | 0.0018 µM |  | > 0.025 µM
5 | CCCCCCCCCCCCCCCCCC(=O)N[C@H]1[C@H](O[C@H]2CC[C@]3(C)[C@H]4CC=C5[C@@H]6CC(C)(C)CC[C@]6(C(=O)O)CC[C@@]5(C)[C@]4(C)CC[C@H]3C2(C)C)O[C@H](CO)[C@@H](O)[C@@H]1O | > 30 µM | > 30 µM | > 30 µM
6 | CCC(=O)N[C@H]1[C@H](O[C@H]2CC[C@]3(C)[C@H]4CC=C5[C@@H]6CC(C)(C)CC[C@]6(C(=O)O)CC[C@@]5(C)[C@]4(C)CC[C@H]3C2(C)C)O[C@H](CO)[C@@H](O)[C@@H]1O | 6.83 µM | 16.4 µM | 11.9 µM
7 | CCCCCCCOC(=O)N[C@H]1[C@H](O[C@H]2CC[C@]3(C)[C@H]4CC=C5[C@@H]6CC(C)(C)CC[C@]6(C(=O)O)CC[C@@]5(C)[C@]4(C)CC[C@H]3C2(C)C)O[C@H](CO)[C@@H](O)[C@@H]1O | 0.76 µM | 21.7 µM | 15.4 µM
8 | CCCCCCCCOC(=O)N[C@H]1[C@H](O[C@H]2CC[C@]3(C)[C@H]4CC=C5[C@@H]6CC(C)(C)CC[C@]6(C(=O)O)CC[C@@]5(C)[C@]4(C)CC[C@H]3C2(C)C)O[C@H](CO)[C@@H](O)[C@@H]1O | 1.42 µM | 20.3 µM | 15.4 µM
9 | CCCOC(=O)N[C@H]1[C@H](O[C@H]2CC[C@]3(C)[C@H]4CC=C5[C@@H]6CC(C)(C)CC[C@]6(C(=O)O)CC[C@@]5(C)[C@]4(C)CC[C@H]3C2(C)C)O[C@H](CO)[C@@H](O)[C@@H]1O | 21.5 µM | > 30 µM | > 30 µM
10 | CCOC(=O)N[C@H]1[C@H](O[C@H]2CC[C@]3(C)[C@H]4CC=C5[C@@H]6CC(C)(C)CC[C@]6(C(=O)O)CC[C@@]5(C)[C@]4(C)CC[C@H]3C2(C)C)O[C@H](CO)[C@@H](O)[C@@H]1O | 12.5 µM | > 30 µM | > 30 µM
11 | CC(=O)N[C@H]1[C@H](O[C@H]2CC[C@]3(C)[C@H]4CC=C5[C@@H]6CC(C)(C)CC[C@]6(C(=O)O)CC[C@@]5(C)[C@]4(C)CC[C@H]3C2(C)C)O[C@H](CO)[C@@H](O)[C@@H]1O | 10.3 µM | > 30 µM | > 30 µM
12 | CCCCCCCCCCCCCC(=O)N[C@H]1[C@H](O[C@H]2CC[C@]3(C)[C@H]4CC=C5[C@@H]6CC(C)(C)CC[C@]6(C(=O)O)CC[C@@]5(C)[C@]4(C)CC[C@H]3C2(C)C)O[C@H](CO)[C@@H](O)[C@@H]1O | 10.7 µM | > 30 µM | > 30 µM
13 | CCCCCCCCCCCCCCCC(=O)N[C@H]1[C@H](O[C@H]2CC[C@]3(C)[C@H]4CC=C5[C@@H]6CC(C)(C)CC[C@]6(C(=O)O)CC[C@@]5(C)[C@]4(C)CC[C@H]3C2(C)C)O[C@H](CO)[C@@H](O)[C@@H]1O | > 30 µM | > 30 µM | > 30 µM
14 | CCCCCCC(=O)N[C@H]1[C@H](O[C@H]2CC[C@]3(C)[C@H]4CC=C5[C@@H]6CC(C)(C)CC[C@]6(C(=O)O)CC[C@@]5(C)[C@]4(C)CC[C@H]3C2(C)C)O[C@H](CO)[C@H](O)[C@@H]1O | 2.69 µM | > 30 µM | > 30 µM
15 | CCCCCCCCNC(=O)N[C@H]1[C@H](O[C@H]2CC[C@]3(C)[C@H]4CC=C5[C@@H]6CC(C)(C)CC[C@]6(C(=O)O)CC[C@@]5(C)[C@]4(C)CC[C@H]3C2(C)C)O[C@H](CO)[C@@H](O)[C@@H]1O | 2.14 µM | > 30 µM | > 30 µM
16 | CCCCCCCCCCCC(=O)N[C@H]1[C@H](O[C@H]2CC[C@]3(C)[C@H]4CC=C5[C@@H]6CC(C)(C)CC[C@]6(C(=O)O)CC[C@@]5(C)[C@]4(C)CC[C@H]3C2(C)C)O[C@H](CO)[C@@H](O)[C@@H]1O | 1.57 µM | > 30 µM | 21.4 µM
17 | CC1(C)CC[C@]2(C(=O)O)CC[C@]3(C)C(=CC[C@@H]4[C@@]5(C)CC[C@H](O)C(C)(C)[C@@H]5CC[C@]43C)[C@@H]2C1 [OLEANOLIC_ACID] | > 30 µM | > 30 µM | > 30 µM
18 | CCCCCCCCC(=O)N[C@H]1[C@H](O[C@H]2CC[C@]3(C)[C@H]4CC=C5[C@@H]6CC(C)(C)CC[C@]6(C(=O)O)CC[C@@]5(C)[C@]4(C)CC[C@H]3C2(C)C)O[C@H](CO)[C@@H](O)[C@@H]1O | 1.46 µM | 22.8 µM | 14.7 µM
19 | CCCCC(=O)N[C@H]1[C@H](O[C@H]2CC[C@]3(C)[C@H]4CC=C5[C@@H]6CC(C)(C)CC[C@]6(C(=O)O)CC[C@@]5(C)[C@]4(C)CC[C@H]3C2(C)C)O[C@H](CO)[C@@H](O)[C@@H]1O | 10.6 µM | 21.7 µM | 24 µM
20 | CC(=O)N[C@H]1[C@H](O[C@H]2CC[C@]3(C)[C@H]4CC=C5[C@@H]6CC(C)(C)CC[C@]6(C(=O)O)CC[C@@]5(C)[C@]4(C)CC[C@H]3C2(C)C)O[C@H](CO)[C@H](O)[C@@H]1O | 11.6 µM | 23.3 µM | 23.4 µM
21 | CCCCCC(=O)N[C@H]1[C@H](O[C@H]2CC[C@]3(C)[C@H]4CC=C5[C@@H]6CC(C)(C)CC[C@]6(C(=O)O)CC[C@@]5(C)[C@]4(C)CC[C@H]3C2(C)C)O[C@H](CO)[C@@H](O)[C@@H]1O | 5.82 µM | > 30 µM | > 30 µM
22 | CCCCCOC(=O)N[C@H]1[C@H](O[C@H]2CC[C@]3(C)[C@H]4CC=C5[C@@H]6CC(C)(C)CC[C@]6(C(=O)O)CC[C@@]5(C)[C@]4(C)CC[C@H]3C2(C)C)O[C@H](CO)[C@@H](O)[C@@H]1O | 1.46 µM | > 30 µM | > 30 µM
23 | CCCCCCCCCC(=O)N[C@H]1[C@H](O[C@H]2CC[C@]3(C)[C@H]4CC=C5[C@@H]6CC(C)(C)CC[C@]6(C(=O)O)CC[C@@]5(C)[C@]4(C)CC[C@H]3C2(C)C)O[C@H](CO)[C@@H](O)[C@@H]1O | 1.4 µM | > 30 µM | > 30 µM
24 | CCCC(=O)N[C@H]1[C@H](O[C@H]2CC[C@]3(C)[C@H]4CC=C5[C@@H]6CC(C)(C)CC[C@]6(C(=O)O)CC[C@@]5(C)[C@]4(C)CC[C@H]3C2(C)C)O[C@H](CO)[C@@H](O)[C@@H]1O | 2.48 µM | > 30 µM | > 30 µM
